This passage reports fold change results from PubChem BioAssay AID463143 (The Scripps Research Institute Molecular Screening Center, 2010).

Activity calls are given as the source filed them.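 How the source made its calls: active means fold change in liver X receptor activation above 2; inactive means the rest.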

The test has as its target Oxysterols receptor LXR-beta (Homo sapiens) (UniProt P55055). Put plainly: LXR activators, GAL4 reporter, late-stage follow-up, selectivity assay for RORA inverse agonist project, cell-based, luminescence, single concentration, powder samples (AID 463143). The conditions noted are these: HEK293T GAL4-LXR LBD luciferase reporter, 18-24 h; at 10 µM; hits give high values. In outline: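 Material: HEK293T cells carrying GAL4-LXR ligand-binding-domain fusion plus UAS-luciferase reporter / Doses: single nominal dose of 10 µM per compound / Incubation: 20 h compound exposure / Measured by: luciferase luminescence / Read-out: fold change versus DMSO vehicle / Controls: DMSO-treated cells as vehicle reference / Repeats: six replicates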
On the technique in general: In a reporter assay the amount or activity of a reporter protein is the signal.

Oxysterols receptor LXR-beta (Homo sapiens), sequence (P55055 whole entry, looked up, the tested form may be a part): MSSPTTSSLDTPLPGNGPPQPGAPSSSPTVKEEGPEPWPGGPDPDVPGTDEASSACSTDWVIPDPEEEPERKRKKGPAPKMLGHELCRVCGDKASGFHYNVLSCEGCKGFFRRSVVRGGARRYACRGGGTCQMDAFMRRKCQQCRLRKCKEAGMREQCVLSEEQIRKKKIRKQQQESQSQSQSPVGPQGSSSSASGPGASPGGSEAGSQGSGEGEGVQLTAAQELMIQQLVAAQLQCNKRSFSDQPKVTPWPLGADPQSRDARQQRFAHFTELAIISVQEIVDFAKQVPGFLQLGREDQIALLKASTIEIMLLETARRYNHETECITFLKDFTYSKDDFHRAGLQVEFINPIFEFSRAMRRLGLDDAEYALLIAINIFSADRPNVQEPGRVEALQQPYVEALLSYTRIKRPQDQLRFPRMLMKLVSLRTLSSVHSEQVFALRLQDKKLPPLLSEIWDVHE

For the molecule `O=C(Nc1ccc(C(O)(C(F)(F)F)C(F)(F)F)cc1)c1ccc(F)cc1F`, the fold change was 1.39 (inactive). Take `O=C(Nc1ccc(C(O)(C(F)(F)F)C(F)(F)F)cc1)c1ccc(Cl)cc1`: the fold change is 1.15 (inactive). For `O=C(Nc1ccc(C(O)(C(F)(F)F)C(F)(F)F)cc1)c1ccc(F)cc1Cl`, the fold change was 1.04 (inactive). With `O=C(Nc1ccc(C(O)(C(F)(F)F)C(F)(F)F)cc1)c1c(F)cccc1F` the figure was 0.937 (inactive); with `O=C(Nc1ccc(C(O)(C(F)(F)F)C(F)(F)F)cc1)c1ccccc1C(F)(F)F`, 0.958 (inactive). With `O=S(=O)(Nc1ccc(C(O)(C(F)(F)F)C(F)(F)F)cc1)c1cccs1` the figure was 1.39 (inactive).
